The source made the active and inactive calls.
Columns and labels:
[1] = biological target: T1, Acid ceramidase (Homo sapiens) (UniProt Q13510); assay: Inhibition of ACDase in human MCF7 cells assessed as down regulation of sphingosine at 10 uM after 24 hrs by LC-MS/MS analysis; type: cell-based
T1 sequence (whole entry): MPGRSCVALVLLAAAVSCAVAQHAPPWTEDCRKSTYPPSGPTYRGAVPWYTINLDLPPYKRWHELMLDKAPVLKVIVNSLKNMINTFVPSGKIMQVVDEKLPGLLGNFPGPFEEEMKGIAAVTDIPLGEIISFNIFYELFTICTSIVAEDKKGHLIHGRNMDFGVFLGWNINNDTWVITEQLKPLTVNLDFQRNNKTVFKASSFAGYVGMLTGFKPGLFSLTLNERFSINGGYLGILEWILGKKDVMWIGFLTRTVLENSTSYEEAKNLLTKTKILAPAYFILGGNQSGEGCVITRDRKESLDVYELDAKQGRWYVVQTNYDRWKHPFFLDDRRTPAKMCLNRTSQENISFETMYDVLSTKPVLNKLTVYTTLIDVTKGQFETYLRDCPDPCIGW
Procedure, shortened: (§1)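 Exposure of MCF7 cells to vehicle or 10 μM LCL521 for 0.25–24h. Cer, Sph and S1P measured by LC-MS/MS in pellet lipid extracts, normalized to lipid phosphate, given as % control; means ± st dev of 4 replicates.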

MCF7 [2] = assay: Down regulation of alpha-ACDase protein expression in human MCF7 cells up to 1 uM after 1 hr by Western blot analysis; type: functional, cell-based
Procedure, shortened: (§2)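 MCF7 cells (RPMI 1640, 10% FBS, 37°C, 5% CO2; 1×10^6 seeded in 100 mm dishes overnight) exposed to vehicle or LCL521, 0.1–10 μM for 1h, or 1 μM for 0.25–10h. α-ACDase detected by western blot, with actin as the loading/transfer control.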

[3] = biological target: T1, Acid ceramidase (Homo sapiens); assay: Inhibition of ACDase in human MCF7 cells assessed as upregulation of C16-ceramide species at 10 uM after 1 hr by LC-MS/MS analysis; type: cell-based
Procedure, shortened: (§3)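 MCF7 cells treated 1h with vehicle or 10 μM LCL521. Chain-length ceramide species and Sph in pellet lipid extracts quantified by LC-MS/MS per nmol lipid phosphate; means ± st dev of 6 replicates, t-test against control.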

[4] = biological target: T1, Acid ceramidase (Homo sapiens); assay: Inhibition of ACDase in human MCF7 cells assessed as down regulation of sphingosine at 10 uM after 2 hrs by LC-MS/MS analysis; type: cell-based; procedure, shortened: as §1
[5] = biological target: T1, Acid ceramidase (Homo sapiens); assay: Inhibition of ACDase in human MCF7 cells assessed as upregulation of C14-ceramide species at 10 uM after 1 hr by LC-MS/MS analysis; type: cell-based; procedure, shortened: as §3
MCF7 [6] = assay: Down regulation of alpha-ACDase protein expression in human MCF7 cells at 1 uM after 1 hr by Western blot analysis; type: functional, cell-based; procedure, shortened: as §2
[7] = biological target: T1, Acid ceramidase (Homo sapiens); assay: Inhibition of ACDase in human MCF7 cells assessed as down regulation of sphingosine at 1 uM after 10 hrs by LC-MS/MS analysis; type: cell-based
Procedure, shortened: (§4)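 MCF7 cells received vehicle or 1 μM LCL521 for 10h. Lipids were extracted from cell pellets, and Cer, Sph and S1P were quantified by LC-MS/MS as pmol/nmol lipid phosphate, expressed as % control; means ± st dev of 5 replicates.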

MCF7 [8] = assay: Down regulation of alpha-ACDase expression in human MCF7 cells at 10 uM after 24 hrs in presence of cyclohexamide by Western blot analysis; type: functional, cell-based
Procedure, shortened: (§5)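 MCF7 cells pretreated 1h with vehicle or 40 μM cycloheximide, then given vehicle or 10 μM LCL521 alone or combined for 1, 8 and 24h. P- and α-ACDase detected by western blot against actin.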

PPC-1 = assay: Down regulation of ACDase protein expression in human PPC1 cells at 5 to 10 uM after 5 hrs by Western blot analysis; type: functional, cell-based
Procedure, shortened: (§6)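 Cell lines SCC14A (mouth squamous carcinoma) and PPC-1 (prostate cancer) given a single treatment of LCL521; ACDase protein detected by western blot.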

[9] = biological target: T1, Acid ceramidase (Homo sapiens); assay: Inhibition of ACDase in human MCF7 cells assessed as down regulation of sphingosine 1-phosphate at 10 uM after 24 hrs by LC-MS/MS analysis; type: cell-based; procedure, shortened: as §1
[10] = biological target: T1, Acid ceramidase (Homo sapiens); assay: Inhibition of ACDase in human MCF7 cells assessed as upregulation of dihydroceramide species at 10 uM treated for 24 hrs after 1 hr treatment with myriocin by LC-MS/MS analysis; type: cell-based
Procedure, shortened: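 MCF7 cells pretreated 1h with 100nM myriocin, then combined with vehicle or 10 μM LCL521 for 24h. Cn-dhCer quantified by LC-MS/MS per nmol lipid phosphate; triplicates.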

[11] = biological target: T1, Acid ceramidase (Homo sapiens); assay: Inhibition of ACDase in human MCF7 cells assessed as down regulation of sphingosine at 10 uM after 1 to 24 hrs by LC-MS/MS analysis; type: cell-based; procedure, shortened: as §1
MCF7 [12] = assay: Down regulation of p-ACDase expression in human MCF7 cells at 10 uM after 24 hrs in presence of cyclohexamide by Western blot analysis; type: functional, cell-based; procedure, shortened: as §5
MCF7 [13] = assay: Down regulation of alpha-ACDase expression in human MCF7 cells at 1 uM after 10 hrs by Western blot analysis; type: functional, cell-based
[14] = biological target: T1, Acid ceramidase (Homo sapiens); assay: Inhibition of ACDase in human MCF7 cells assessed as upregulation of ceramide at 10 uM after 2 hrs by LC-MS/MS analysis; type: cell-based; procedure, shortened: as §1
UMSCC14A = assay: Down regulation of ACDase protein expression in human UMSCC14A cells at 5 to 10 uM after 5 hrs by Western blot analysis; type: functional, cell-based; procedure, shortened: as §6
MCF7 [15] = assay: Down regulation of p-ACDase expression in human MCF7 cells at 10 uM after 8 hrs by Western blot analysis; type: functional, cell-based
Procedure, shortened: (§7)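 MCF7 cells seeded overnight (1×10^6 per 100 mm dish) were exposed to vehicle or 10 μM LCL521 for 1, 2, 5, 8, 15 and 24h, or to 0.1–10 μM for 1h. α- and precursor (P-)ACDase detected by western blot; actin monitored loading and transfer.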

[16] = biological target: T1, Acid ceramidase (Homo sapiens); assay: Inhibition of ACDase in human MCF7 cells assessed as upregulation of dihydroceramide at 10 uM after 1 hr by LC-MS/MS analysis; type: cell-based
MCF7 [17] = assay: Down regulation of alpha-ACDase protein expression in human MCF7 cells at >2.5 uM after 1 hr by Western blot analysis; type: functional, cell-based; procedure, shortened: as §7
[18] = biological target: T2, Sphingolipid delta(4)-desaturase DES1 (Homo sapiens) (UniProt O15121); assay: Inhibition of dihydroceramide desaturase in human MCF7 cells assessed as decrease in remaining activity at 5 to 10 uM after 24 hrs; type: cell-based
T2 sequence (whole entry): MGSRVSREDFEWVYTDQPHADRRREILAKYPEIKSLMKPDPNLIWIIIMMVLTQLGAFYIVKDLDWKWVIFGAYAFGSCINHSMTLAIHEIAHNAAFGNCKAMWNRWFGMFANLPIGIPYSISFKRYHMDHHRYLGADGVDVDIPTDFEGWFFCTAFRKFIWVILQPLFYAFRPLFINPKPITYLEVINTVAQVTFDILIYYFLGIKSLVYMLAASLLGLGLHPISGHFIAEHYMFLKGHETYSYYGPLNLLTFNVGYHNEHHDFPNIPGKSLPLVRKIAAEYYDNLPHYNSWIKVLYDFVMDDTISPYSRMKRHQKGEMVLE
Procedure, shortened: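 Intact MCF7 cells (3×10^6 seeded in 150 mm dishes overnight) treated with vehicle or LCL521 for 24h. Cells were then pelleted and dihydroceramide desaturase activity assayed by a prior method. Means ± st dev of triplicates versus 0 μM.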

[19] = biological target: T1, Acid ceramidase (Homo sapiens); assay: Inhibition of ACDase in human MCF7 cells assessed as upregulation of ceramide at 10 uM after 8 to 24 hrs by LC-MS/MS analysis; type: cell-based; procedure, shortened: as §1
[20] = biological target: T1, Acid ceramidase (Homo sapiens); assay: Inhibition of ACDase in human MCF7 cells assessed as down regulation of sphingosine 1-phosphate at 1 uM after 10 hrs by LC-MS/MS analysis; type: cell-based; procedure, shortened: as §4
MCF7 [21] = assay: Down regulation of alpha-ACDase protein expression in human MCF7 cells at 10 uM after 1 hr by Western blot analysis; type: functional, cell-based; procedure, shortened: as §7
MCF7 [22] = assay: Down regulation of alpha-ACDase expression in human MCF7 cells at 10 uM after 2 to 24 hrs by Western blot analysis; type: functional, cell-based; procedure, shortened: as §7
[23] = biological target: T1, Acid ceramidase (Homo sapiens); assay: Inhibition of ACDase in human MCF7 cells assessed as down regulation of dihydrosphingosine at 10 uM after 1 hr by LC-MS/MS analysis; type: cell-based
MCF7 [24] = assay: Down regulation of p-ACDase expression in human MCF7 cells assessed as p-ACDase expression at 10 uM measured at 24 hrs by Western blot analysis; type: functional; procedure, shortened: as §7
[25] = biological target: T1, Acid ceramidase (Homo sapiens); assay: Inhibition of ACDase in human MCF7 cells assessed as upregulation of dhC16-Cer species at 10 uM after 1 hr by LC-MS/MS analysis; type: cell-based
[26] = biological target: T1, Acid ceramidase (Homo sapiens); assay: Inhibition of ACDase in human MCF7 cells assessed as upregulation of dihydroceramide species at 10 uM after 8 to 24 hrs by LC-MS/MS analysis; type: cell-based
Procedure, shortened: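 Over 8 and 24h, MCF7 cells received vehicle or 10 μM LCL521. Cn-dhCer species and dhSph quantified by LC-MS/MS in extracted lipids, normalized to lipid phosphate; means ± st dev of 4 replicates.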

MCF7 [27] = assay: Down regulation of alpha-ACDase protein expression in human MCF7 cells at 10 uM treated for 5 hrs after pretreatment with 4 uM CA-074me for 30 mins by Western blot analysis; type: functional, cell-based
Procedure, shortened: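 MCF7 cells pretreated with a cathepsin B inhibitor, then exposed to 10 μM LCL521. α-ACDase protein assessed by western blot.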

MCF7 [28] = assay: Down regulation of alpha-ACDase expression in human MCF7 cells at 10 uM after 8 hrs by Western blot analysis; type: functional, cell-based; procedure, shortened: as §7

CCCCCCCCCCCCCC(=O)N[C@H](COC(=O)CN(C)C)[C@H](OC(=O)CN(C)C)c1ccc([N+](=O)[O-])cc1.Cl.Cl
active: inhibition [3] | inhibition [4] | inhibition [5] | Activity (MCF7 [8]) | Activity (PPC-1) | inhibition [9] | inhibition [11] | Activity (MCF7 [12]) | inhibition [14] | Activity (UMSCC14A) | Activity (MCF7 [15]) | inhibition [16] | Activity (MCF7 [17]) Dose-dependent effect | inhibition [18] | inhibition [19] | Activity (MCF7 [21]) | Activity (MCF7 [22]) | inhibition [23] | inhibition [25] | inhibition [26] | Activity (MCF7 [28])
inactive: inhibition [1] | Activity (MCF7 [2]) | Activity (MCF7 [6]) | inhibition [7] | inhibition [10] | inhibition (MCF7 [13]) | inhibition [20] | Activity (MCF7 [27])
>70%: Activity (MCF7 [24])

— ChEMBL document CHEMBL4308872, “Dose dependent actions of LCL521 on acid ceramidase and key sphingolipid metabolites” (2018)
